Legend:
recombinant DPP9 = recombinant DPP9 (Homo sapiens, UniProt Q86TI2); experiment: AP-AMC-based DPP9 substrate assay; type: biochemical; conditions: Supplementary Table 1
In short: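 Recombinant DPP9 (1 nM) is dispensed into 384-well plates and test compound is added by pintool over a concentration series. Reaction starts with 25 μM AP-AMC. Cleavage is read as rising fluorescence (ex/em 380/460 nm) at 25 °C for 30 min.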

PEPD [1] = biological target: T1, PEPD (Homo sapiens, UniProt P12955); experiment: PEPD assay; type: biochemical
T1 sequence (P12955 1-493): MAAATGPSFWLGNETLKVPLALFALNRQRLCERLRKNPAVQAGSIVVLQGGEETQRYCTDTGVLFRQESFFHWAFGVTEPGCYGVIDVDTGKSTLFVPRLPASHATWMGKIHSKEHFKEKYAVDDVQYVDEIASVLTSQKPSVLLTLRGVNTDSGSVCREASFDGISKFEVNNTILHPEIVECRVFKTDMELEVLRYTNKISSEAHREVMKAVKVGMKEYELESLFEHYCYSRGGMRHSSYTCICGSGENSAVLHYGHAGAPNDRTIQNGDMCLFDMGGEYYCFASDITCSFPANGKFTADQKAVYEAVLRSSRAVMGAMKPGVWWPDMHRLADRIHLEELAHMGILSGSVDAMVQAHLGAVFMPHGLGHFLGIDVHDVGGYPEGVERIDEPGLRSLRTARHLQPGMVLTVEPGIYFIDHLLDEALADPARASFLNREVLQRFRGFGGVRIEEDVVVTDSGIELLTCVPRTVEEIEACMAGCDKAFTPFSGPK
In short: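 His-tagged human PEPD is expressed in E. coli Rosetta DE3 (IPTG, 4 h, 37 °C) and purified on TALON resin. Enzyme at 50 nM is mixed with Ala-Pro (40 μM final) and test compound. Liberated alanine is measured fluorometrically (resorufin, ex/em 535/587 nm) at 25 °C with an L-alanine assay kit.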

prolidase (PEPD) = biological target: T2, prolidase (PEPD) (Homo sapiens, UniProt P12955); experiment: Prolidase activity; type: biochemical; conditions: dose-dependent
T2 sequence (P12955 1-493): T1 sequence (P12955 1-493)
In short: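 THP-1 lysates are normalised to 5 mg ml−1 and incubated with Ala-Pro dipeptide (40 μM final) and test compound at varying doses. Released alanine is quantified as increasing resorufin fluorescence (535/587 nm) at 25 °C using an L-alanine detection kit.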

[2] = tested on: bestatin-sensitive aminopeptidases; experiment: Recombinant aminopeptidase AMC reporter assays; type: biochemical; conditions: Supplementary Table 1
In short: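 Recombinant enzymes are incubated with test compound over a concentration range, then AMC substrate is added. Enzyme and substrate pairs: RNPEP 1.4 nM with 200 μM R-AMC; DPP3 0.6 nM with 100 μM RR-AMC; LTA4H 114.3 nM with 400 μM R-AMC; NPEPPS 1 nM with 10 μM L-AMC; ANPEP 1.2 nM with 100 μM A-AMC. Fluorescence (380/460 nm) is recorded at 25 °C for 30 min.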

PEPD [3] = biological target: T1, PEPD; experiment: CETSA in HEK 293T lysates; type: binding; conditions: 10 μM
In short: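 HEK 293T cells are sonicated and cleared at 10,000g for 10 min. Clarified lysate is incubated with test compound (10 μM) for 30 min, then heated for 30 min at a temperature series. Aggregates are pelleted at 18,000g for 20 min, and the soluble supernatant is immunoblotted for the target.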

NPEPPS = NPEPPS (Homo sapiens, UniProt P55786); experiment: CETSA in HEK 293T lysates; type: binding; conditions: 10 μM
NPEPPS, sequence (P55786 whole entry): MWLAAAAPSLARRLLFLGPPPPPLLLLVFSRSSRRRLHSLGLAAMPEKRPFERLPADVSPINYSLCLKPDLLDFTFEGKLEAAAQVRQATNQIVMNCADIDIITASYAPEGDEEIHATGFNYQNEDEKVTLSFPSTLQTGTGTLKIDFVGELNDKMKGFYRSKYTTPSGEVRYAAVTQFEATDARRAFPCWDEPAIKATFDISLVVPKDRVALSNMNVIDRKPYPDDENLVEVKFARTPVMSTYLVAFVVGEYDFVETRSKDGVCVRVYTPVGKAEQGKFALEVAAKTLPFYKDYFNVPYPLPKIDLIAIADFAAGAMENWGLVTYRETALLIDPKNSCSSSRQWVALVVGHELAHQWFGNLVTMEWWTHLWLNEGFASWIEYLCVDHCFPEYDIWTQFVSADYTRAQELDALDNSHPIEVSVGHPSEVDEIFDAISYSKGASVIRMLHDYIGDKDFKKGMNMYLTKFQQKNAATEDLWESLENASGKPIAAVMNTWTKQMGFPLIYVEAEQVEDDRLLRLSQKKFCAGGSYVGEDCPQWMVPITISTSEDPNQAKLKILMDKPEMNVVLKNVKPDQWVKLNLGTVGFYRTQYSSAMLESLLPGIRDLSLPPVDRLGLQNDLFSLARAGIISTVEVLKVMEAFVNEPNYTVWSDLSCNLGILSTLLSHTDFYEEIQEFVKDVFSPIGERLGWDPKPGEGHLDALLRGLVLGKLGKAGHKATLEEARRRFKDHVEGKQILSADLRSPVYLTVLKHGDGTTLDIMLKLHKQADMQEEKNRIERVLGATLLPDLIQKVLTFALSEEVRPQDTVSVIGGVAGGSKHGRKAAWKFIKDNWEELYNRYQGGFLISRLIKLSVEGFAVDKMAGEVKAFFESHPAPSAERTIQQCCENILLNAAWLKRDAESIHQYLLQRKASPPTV
In short: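 HEK 293T cells homogenised by sonication; debris cleared at 10,000g for 10 min. Clarified lysate incubated 30 min with test compound, then heated 30 min at a series of set temperatures between 38.7 and 70.9 °C. Aggregates pelleted at 18,000g for 20 min; soluble target in supernatant detected by immunoblotting.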

PEPD [4] = biological target: T1, PEPD; experiment: CETSA in THP-1 cell lysates; type: binding; conditions: 0.5, 5 μM
In short: (§1)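 THP-1 (Cas9) cell lysate is made by sonication and cleared at 10,000g for 10 min. It is exposed to test compound (0.5 or 5 μM) for 30 min, then heated 30 min at 40.6, 50.8, 60.1 or 70.9 °C. After spinning at 18,000g for 20 min, the soluble fraction is immunoblotted.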

XPNPEP1 [5] = biological target: T3, XPNPEP1 (Homo sapiens, UniProt Q9NQW7); experiment: CETSA in THP-1 cell lysates; type: binding; conditions: 0.5, 5 μM
In short: as §1
Target sequence in this assay (Q9NQW7 whole entry): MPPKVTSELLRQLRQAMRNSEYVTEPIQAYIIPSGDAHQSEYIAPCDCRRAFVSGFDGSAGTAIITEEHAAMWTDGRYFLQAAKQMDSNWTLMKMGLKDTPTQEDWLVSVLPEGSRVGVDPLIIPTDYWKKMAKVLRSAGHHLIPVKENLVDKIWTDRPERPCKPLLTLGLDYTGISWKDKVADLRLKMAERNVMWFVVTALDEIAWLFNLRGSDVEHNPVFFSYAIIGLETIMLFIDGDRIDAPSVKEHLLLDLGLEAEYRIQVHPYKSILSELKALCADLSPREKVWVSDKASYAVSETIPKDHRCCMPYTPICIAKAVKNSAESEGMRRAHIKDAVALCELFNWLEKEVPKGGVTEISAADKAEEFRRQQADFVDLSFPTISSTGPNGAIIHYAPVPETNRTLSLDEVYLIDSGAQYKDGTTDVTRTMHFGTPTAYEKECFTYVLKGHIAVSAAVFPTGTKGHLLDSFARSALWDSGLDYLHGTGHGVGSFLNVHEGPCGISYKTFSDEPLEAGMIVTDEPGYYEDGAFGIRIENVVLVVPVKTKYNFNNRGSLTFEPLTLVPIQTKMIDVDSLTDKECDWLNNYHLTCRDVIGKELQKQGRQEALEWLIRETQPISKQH

XPNPEP3 [6] = biological target: T4, XPNPEP3 (Homo sapiens, UniProt Q9NQH7); experiment: CETSA in THP-1 cell lysates; type: binding
In short: as §1

XPNPEP1 [7] = biological target: T3, XPNPEP1; experiment: XPNPEP1 enzymatic assay; type: biochemical; conditions: Supplementary Table 2
In short: (§2)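 Enzymes are XPNPEP1 recombinant at 3.5 nM, or XPNPEP3 FLAG-immunoprecipitated after 48 h overexpression in HEK 293T. Each is treated with graded doses of test compound. H-Lys(abz)-Pro-Pro-pNA is added at 100 μM final, and fluorescence (ex/em 320/410 nm) is monitored for 30 min.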
Target sequence in this assay (Q9NQW7 whole entry, species assumed): as the sequence (Q9NQW7 whole entry) above

XPNPEP3 [8] = biological target: T4, XPNPEP3; experiment: XPNPEP3 enzymatic assay; type: biochemical; conditions: Supplementary Table 2
In short: as §2

MV4;11 cells = experiment: MV4; type: cell-based; conditions: 24 h, CTG
NLRP1–DPP9 interaction = NLRP1–DPP9 interaction (Homo sapiens, UniProt Q86TI2); experiment: DPP9 displacement from FLAG-NLRP1 on anti-FLAG beads; type: binding; conditions: VbP 10 μM; VP dipeptide 0.5, 5 mM; CQ31, CQ04 10 μM
NLRP1–DPP9 interaction, sequence (Q86TI2 whole entry): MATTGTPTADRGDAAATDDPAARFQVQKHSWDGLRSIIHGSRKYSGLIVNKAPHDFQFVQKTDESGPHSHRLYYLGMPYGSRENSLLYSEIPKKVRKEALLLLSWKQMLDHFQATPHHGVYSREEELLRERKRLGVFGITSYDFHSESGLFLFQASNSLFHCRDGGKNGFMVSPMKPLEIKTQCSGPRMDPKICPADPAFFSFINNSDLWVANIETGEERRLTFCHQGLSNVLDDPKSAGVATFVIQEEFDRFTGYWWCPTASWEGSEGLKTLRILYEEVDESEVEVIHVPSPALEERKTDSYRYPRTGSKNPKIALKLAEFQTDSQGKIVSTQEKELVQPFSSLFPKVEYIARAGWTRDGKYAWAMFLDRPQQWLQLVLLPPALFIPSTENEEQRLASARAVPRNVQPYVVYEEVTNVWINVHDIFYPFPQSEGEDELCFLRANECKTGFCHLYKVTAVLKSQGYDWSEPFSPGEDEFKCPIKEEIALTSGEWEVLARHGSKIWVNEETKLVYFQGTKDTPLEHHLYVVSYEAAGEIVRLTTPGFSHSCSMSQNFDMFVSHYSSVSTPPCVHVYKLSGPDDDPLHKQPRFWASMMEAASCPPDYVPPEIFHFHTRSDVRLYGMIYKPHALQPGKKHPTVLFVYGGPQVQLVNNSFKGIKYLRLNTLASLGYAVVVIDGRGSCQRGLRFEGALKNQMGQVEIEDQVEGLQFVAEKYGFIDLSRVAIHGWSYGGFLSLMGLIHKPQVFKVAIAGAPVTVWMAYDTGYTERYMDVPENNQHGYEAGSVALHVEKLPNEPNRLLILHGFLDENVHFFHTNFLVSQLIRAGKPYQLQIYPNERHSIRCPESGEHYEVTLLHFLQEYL

recombinant DPP9, sequence (Q86TI2 whole entry, species assumed): as the sequence (Q86TI2 whole entry) above

Compound: CC(C)C[C@@H](N)C(O)C(=O)N1CCC[C@H]1C(=O)O (stereo partly drawn) [CQ04, (2S,3R)-3-amino-2-hydroxy-5-methyl-hexanoyl-proline]
- direct DPP9 (DPP8/9) inhibition (recombinant DPP9): did not inhibit
- IC50 (PEPD [1]): 160 nM
- prolidase activity (Ala-Pro dipeptide cleavage) in THP-1 cell lysates (prolidase (PEPD)): completely blocked prolidase activity
- inhibition of bestatin-sensitive aminopeptidases [2]: did not inhibit
- thermal stabilization of PEPD (PEPD [3]): stabilized PEPD
- thermal stabilization of NPEPPS (NPEPPS): nor the bestatin-sensitive aminopeptidase NPEPPS
- thermal stabilization of PEPD (PEPD [4]): stabilize both PEPD and XPNPEP1
- thermal stabilization of XPNPEP1 (XPNPEP1 [5]): stabilize both PEPD and XPNPEP1
- thermal stabilization of XPNPEP3 (XPNPEP3 [6]): slightly stabilized XPNPEP3
- inhibition of XPNPEP1 enzymatic activity (XPNPEP1 [7]): inhibits XPNPEP1 enzymatic activity
- inhibition of XPNPEP3 in an enzymatic assay (XPNPEP3 [8]): inhibited XPNPEP3
- cytotoxicity in CASP1−/− MV4;11 cells (MV4;11 cells; CASP1−/−): not cytotoxic
- cytotoxicity in WT MV4;11 cells (MV4;11 cells; WT): not cytotoxic
- disruption of NLRP1–DPP9 interaction (DPP9 elution) (NLRP1–DPP9 interaction): had no impact on the NLRP1 ternary complex

— article PMC9179932 (Nature chemical biology, 2022)
